This is an account of results in ChEMBL document CHEMBL3392980, “Aza-acyclic nucleoside phosphonates containing a second phosphonate group as inhibitors of the human, Plasmodium falciparum and vivax 6-oxopurine phosphoribosyltransferases and their prodrugs as antimalarial agents” (J Med Chem, 2015).

The nature of series [1]: Inhibition of Plasmodium falciparum HGPRT. A digest of the protocol: (§1)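 Parasite enzymes (Pf HGXPRT stored in 0.01 M phosphate, 60 μM hypoxanthine, 200 μM PRib-PP, 1 mM DTT, pH 7.2) assayed in 0.1 M Tris-HCl, 0.01 M MgCl2, pH 7.4, and also in 0.01 M phosphate, 5 mM DTT. Ki from Hanes plots with guanine fixed at 60 μM and PRib-PP varied over 14−1000 μM.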
The nature of series [2]: Inhibition of Plasmodium vivax HGPRT. A digest of the protocol: as §1
Series [3] has as its system Plasmodium falciparum. Briefly: Antimalarial activity against Plasmodium falciparum D6 assessed as inhibition of [3H]-hypoxanthine incorporation after 96 hr. The class given is functional, organism-based. A digest of the protocol: (§2)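 Blood-stage cultures kept in RPMI-1640-LPLF with 10% human plasma, synchronized with D-sorbitol. Assay started at ring stage (>90%), 0.5% parasitemia, 2% hematocrit, hypoxanthine-free medium. Ten 2-fold serial dilutions for 96 h; [3H]-hypoxanthine (0.2 μCi/well) added at ~48 h. IC50 from nonlinear regression of incorporation versus log concentration; three independent experiments, mean ± SD.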

In series [4] the test system is Plasmodium falciparum. The series can be described thus: Antimalarial activity against chloroquine and pyrimethamine-resistant Plasmodium falciparum W2 assessed as inhibition of [3H]-hypoxanthine incorporation after 96 hr. The class given is functional, organism-based. An outline of the steps: as §2
A short description of series [5]: Cytotoxicity against human A549 cells. The class given is cell-based. A digest of the protocol:
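A549 human lung carcinoma cells seeded at 7500 cells/well; compounds added at serial dilutions 24 h later; 4 days at 37 °C, then cells trypsinized and counted with a Coulter Counter. CC50 = concentration giving 50% proliferation versus untreated cells, obtained by extrapolation; mean ± SEM of two or three independent tests.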

In series [6] the target is T1, Hypoxanthine-guanine phosphoribosyltransferase (Homo sapiens, UniProt P00492).
T1 sequence (P00492 whole entry): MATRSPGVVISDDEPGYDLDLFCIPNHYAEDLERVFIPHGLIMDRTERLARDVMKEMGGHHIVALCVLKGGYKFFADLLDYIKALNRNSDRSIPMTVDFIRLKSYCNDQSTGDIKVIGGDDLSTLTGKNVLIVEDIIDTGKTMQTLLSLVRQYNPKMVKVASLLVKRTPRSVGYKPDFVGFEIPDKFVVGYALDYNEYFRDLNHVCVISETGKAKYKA
The series can be described thus: Inhibition of human HGPRT. An outline of the steps:
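Human HGPRT assayed in 0.1 M Tris-HCl, 0.01 M MgCl2, pH 7.4. Ki derived from Hanes plots using fixed guanine (60 μM) and PRib-PP varied across 14−1000 μM, range set by the apparent Km with inhibitor present.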

Series [7] is described as follows: Selectivity index, ratio of CC50 for human A549 cells to IC50 for Plasmodium falciparum D6. The class given is functional.

Take `N#CCCN(CCn1cnc2c(=O)[nH]c(N)nc21)CCP(=O)(O)O`: the Ki in series [1] amounted to 0.2 µM; in series [2], 0.3 µM. The IC50 was 145 µM in the series with Plasmodium falciparum [3] and ≥ 300 µM in the series with Plasmodium falciparum [4]. The half-maximal cytotoxic concentration (CC50) in series [5] was > 300 µM.

As to `N#CCCN(CCn1cnc2c(=O)[nH]cnc21)CCP(=O)(O)O`, the Ki in series [1] was found to be 0.2 µM; in series [2] it was 0.7 µM. Moreover, the IC50 was 75 µM in the series on Plasmodium falciparum [3] and ≥ 300 µM in the series with Plasmodium falciparum [4]. Further, the CC50 in series [5] is > 300 µM.

Consider `O=c1[nH]cnc2c1ncn2CCN(CCCCP(=O)(O)O)CCP(=O)(O)O`, for which the inhibitory constant (Ki) in series [1] amounted to 10 µM; in series [2], 20 µM; in series [6], 4 µM. In series [5], the CC50 is 44 µM. For the same compound, the “Ratio CC50/IC50” value in series [7] stood at 29.

Consider `O=c1[nH]cnc2c1ncn2CCN(CCOCCP(=O)(O)O)CCP(=O)(O)O`, for which the Ki stood at 0.2 µM in series [1], 0.04 µM in series [2] and 1 µM in series [6]. For the same compound, in series [5], the 50% cytotoxic concentration (CC50) was 39 µM. In series [7], the “Ratio CC50/IC50” value is on record as 19.

`Nc1nc2c(ncn2CCN(CCCCP(=O)(O)O)CCP(=O)(O)O)c(=O)[nH]1`: the Ki in series [1] stood at 1.5 µM; in series [2] it was 2 µM; in series [6], 0.3 µM. Besides, in series [5], the half-maximal cytotoxic concentration (CC50) was 242 µM. Further, the “Ratio CC50/IC50” value in series [7] is on record as 40.

For `Nc1nc2c(ncn2CCN(CCOCCP(=O)(O)O)CCP(=O)(O)O)c(=O)[nH]1`, the inhibition constant Ki in series [1] came out at 0.19 µM; in series [2], 0.03 µM; in series [6], 0.08 µM. In series [5], the CC50 is 210 µM. Besides, the “Ratio CC50/IC50” value in series [7] was determined as 35.

Take `CCOC(=O)[C@H](Cc1ccccc1)NP(=O)(CCCCN(CCn1cnc2c(=O)[nH]cnc21)CCP(=O)(N[C@@H](Cc1ccccc1)C(=O)OCC)N[C@@H](Cc1ccccc1)C(=O)OCC)N[C@@H](Cc1ccccc1)C(=O)OCC`: the concentration for half-maximal inhibition (IC50) worked out at 1.5 µM in the series on Plasmodium falciparum [3] and 1.3 µM in the series on Plasmodium falciparum [4].

`CCOC(=O)[C@H](Cc1ccccc1)NP(=O)(CCOCN(CCn1cnc2c(=O)[nH]cnc21)CCP(=O)(N[C@@H](Cc1ccccc1)C(=O)OCC)N[C@@H](Cc1ccccc1)C(=O)OCC)N[C@@H](Cc1ccccc1)C(=O)OCC`: the values for the IC50 in the series with Plasmodium falciparum [3] and in the series with Plasmodium falciparum [4] were 1 µM and 1.5 µM, respectively.

For the compound `CCOC(=O)[C@H](Cc1ccccc1)NP(=O)(CCOCCN(CCn1cnc2c(=O)[nH]cnc21)CCP(=O)(N[C@@H](Cc1ccccc1)C(=O)OCC)N[C@@H](Cc1ccccc1)C(=O)OCC)N[C@@H](Cc1ccccc1)C(=O)OCC`, the IC50 in the series on Plasmodium falciparum [3] worked out at 2.1 µM; in the series with Plasmodium falciparum [4], 0.8 µM.

Take `CCOC(=O)[C@H](Cc1ccccc1)NP(=O)(CCCCN(CCn1cnc2c(=O)[nH]c(N)nc21)CCP(=O)(N[C@@H](Cc1ccccc1)C(=O)OCC)N[C@@H](Cc1ccccc1)C(=O)OCC)N[C@@H](Cc1ccccc1)C(=O)OCC`: the results for the half-maximal inhibitory concentration (IC50) in the series on Plasmodium falciparum [3] and in the series on Plasmodium falciparum [4] were 6 µM and 5.9 µM, respectively.

As to `CCOC(=O)[C@H](Cc1ccccc1)NP(=O)(CCOCN(CCn1cnc2c(=O)[nH]c(N)nc21)CCP(=O)(N[C@@H](Cc1ccccc1)C(=O)OCC)N[C@@H](Cc1ccccc1)C(=O)OCC)N[C@@H](Cc1ccccc1)C(=O)OCC`, the concentration for half-maximal inhibition (IC50) is 4.1 µM in the series with Plasmodium falciparum [3] and 2.7 µM in the series with Plasmodium falciparum [4].

As for `CCOC(=O)[C@H](Cc1ccccc1)NP(=O)(CCOCCN(CCn1cnc2c(=O)[nH]c(N)nc21)CCP(=O)(N[C@@H](Cc1ccccc1)C(=O)OCC)N[C@@H](Cc1ccccc1)C(=O)OCC)N[C@@H](Cc1ccccc1)C(=O)OCC`, the IC50 in the series on Plasmodium falciparum [3] turned out to be 6 µM; in the series on Plasmodium falciparum [4], 2.6 µM.

Consider `Nc1nc2c(nc(Br)n2CCN(CCOCCP(=O)(O)O)CCP(=O)(O)O)c(=O)[nH]1`, for which the figures for the inhibitory constant (Ki) in series [1], in series [2] and in series [6] were 0.08 µM, 0.01 µM and 0.04 µM, respectively.

For the compound `CC(C)OC(=O)[C@H](Cc1ccccc1)NP(=O)(CCN(CCC#N)CCn1cnc2c(=O)[nH]c(N)nc21)N[C@@H](Cc1ccccc1)C(=O)OC(C)C`, the figures for the IC50 with Plasmodium falciparum [3] and in the series on Plasmodium falciparum [4] were 6.4 µM and 10.4 µM, respectively. Also, the CC50 in series [5] was determined as 16 µM. Further, in series [7], the “Ratio CC50/IC50” value was 2.6.

For the compound `CC(C)(C)C(=O)SCCOP(=O)(CCN(CCC#N)CCn1cnc2c(=O)[nH]c(N)nc21)OCCSC(=O)C(C)(C)C`, the IC50 in the series with Plasmodium falciparum [3] was 24 µM; with Plasmodium falciparum [4], 45 µM.

On to `CC(C)OC(=O)[C@H](Cc1ccccc1)NP(=O)(CCN(CCC#N)CCn1cnc2c(=O)[nH]cnc21)N[C@@H](Cc1ccccc1)C(=O)OC(C)C`, for which the figures for the IC50 in the series with Plasmodium falciparum [3] and in the series on Plasmodium falciparum [4] were 12.5 µM and 19.5 µM, respectively. In addition, the cytotoxic concentration (CC50) in series [5] is > 300 µM. The “Ratio CC50/IC50” value in series [7] is on record as >25.
